Experimental data reported in ChEMBL document CHEMBL1128508, “Synthesis and biological evaluation of radioiodinated phospholipid ether stereoisomers” (J Med Chem, 1995).

Legend:
Rattus norvegicus [1] = test: Biodistribution in spleen 48 hours after iv injection in walker tumor bearing rat; format: ADME, organism-based; settings: in vivo
Outline: (§1)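 Female Sprague–Dawley rats (200–250 g) were inoculated in the right hind limb with 5.0 × 10⁶ Walker 256 cells in saline and used 6–10 days later, when tumors averaged 10 g. The radioiodinated agent, in 2–3% Tween-20/saline after ethanol removal, was given as 5–10 μCi in 0.5 mL by tail vein to anesthetized rats. Tissues were dissected, weighed and counted with decay correction. Values are % ID/g, mean ± SEM, n = 3.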

Rattus norvegicus [2] = test: Biodistribution in lung 48 hours after iv injection in walker tumor bearing rat; format: ADME, organism-based; settings: in vivo; outline: as §1
Rattus norvegicus [3] = test: Biodistribution in tumor 24 hours after iv injection in walker tumor bearing rat; format: ADME, organism-based; settings: in vivo; outline: as §1
Rattus norvegicus [4] = test: Biodistribution in thyroid 48 hours after iv injection in walker tumor bearing rat; format: ADME, organism-based, Thyroid gland; settings: in vivo; outline: as §1
Rattus norvegicus [5] = test: Biodistribution in lung 24 hours after iv injection in walker tumor bearing rat; format: ADME, organism-based; settings: in vivo; outline: as §1
Rattus norvegicus [6] = test: Biodistribution in plasma 48 hours after iv injection in walker tumor bearing rat; format: ADME, organism-based; settings: in vivo; outline: as §1
Rattus norvegicus [7] = test: Ratio of the biodistribution in tumor to blood 48 hours after iv injection in walker tumor bearing rat; format: ADME, organism-based; settings: in vivo
Outline: (§2)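 Walker 256 tumor-bearing female Sprague–Dawley rats were given 5–10 μCi of radioiodinated agent in Tween-20/saline iv by tail vein (n = 3 per time point). After dissection and decay-corrected counting, tumor % ID/g was divided by blood or liver % ID/g.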

Rattus norvegicus [8] = test: Biodistribution in plasma 24 hours after iv injection in walker tumor bearing rat; format: ADME, organism-based; settings: in vivo; outline: as §1
Rattus norvegicus [9] = test: Biodistribution in spleen 24 hours after iv injection in walker tumor bearing rat; format: ADME, organism-based; settings: in vivo; outline: as §1
Rattus norvegicus [10] = test: Biodistribution in liver 48 hours after iv injection in walker tumor bearing rat; format: ADME, organism-based; settings: in vivo; outline: as §1
Rattus norvegicus [11] = test: Ratio of the biodistribution in tumor to liver 24 hours after iv injection in walker tumor bearing rat; format: ADME, organism-based; settings: in vivo; outline: as §2
Rattus norvegicus [12] = test: Biodistribution in kidney 24 hours after iv injection in walker tumor bearing rat; format: ADME, organism-based; settings: in vivo; outline: as §1
Rattus norvegicus [13] = test: Biodistribution in injected site 48 hours after iv injection in walker tumor bearing rat; format: ADME, organism-based; settings: in vivo; outline: as §1
Rattus norvegicus [14] = test: Biodistribution in liver 24 hours after iv injection in walker tumor bearing rat; format: ADME, organism-based; settings: in vivo; outline: as §1
Rattus norvegicus [15] = test: Biodistribution in ovary 24 hours after iv injection in walker tumor bearing rat; format: ADME, organism-based, Female gonad; settings: in vivo; outline: as §1
Rattus norvegicus [16] = test: Biodistribution in ovary 48 hours after iv injection in walker tumor bearing rat; format: ADME, organism-based, Female gonad; settings: in vivo; outline: as §1
Rattus norvegicus [17] = test: Biodistribution in thyroid 24 hours after iv injection in walker tumor bearing rat; format: ADME, organism-based, Thyroid gland; settings: in vivo; outline: as §1
Rattus norvegicus [18] = test: Biodistribution in tumor 48 hours after iv injection in walker tumor bearing rat; format: ADME, organism-based; settings: in vivo; outline: as §1
Rattus norvegicus [19] = test: Biodistribution in blood 48 hours after iv injection in walker tumor bearing rat; format: ADME, organism-based; settings: in vivo; outline: as §1
Rattus norvegicus [20] = test: Biodistribution in injected site 24 hours after iv injection in walker tumor bearing rat; format: ADME, organism-based; settings: in vivo; outline: as §1
Rattus norvegicus [21] = test: Biodistribution in muscle 24 hours after iv injection in walker tumor bearing rat; format: ADME, organism-based, Muscle tissue; settings: in vivo; outline: as §1
Rattus norvegicus [22] = test: Biodistribution in duodenum 24 hours after iv injection in walker tumor bearing rat; format: ADME, organism-based; settings: in vivo; outline: as §1
Rattus norvegicus [23] = test: Biodistribution in blood 24 hours after iv injection in walker tumor bearing rat; format: ADME, organism-based; settings: in vivo; outline: as §1
Rattus norvegicus [24] = test: Ratio of the biodistribution in tumor to blood 24 hours after iv injection in walker tumor bearing rat; format: ADME, organism-based; settings: tumour; outline: as §2
Rattus norvegicus [25] = test: Ratio of the biodistribution in tumor to liver 48 hours after iv injection in walker tumor bearing rat; format: ADME, organism-based; settings: in vivo; outline: as §2
Rattus norvegicus [26] = test: Biodistribution in muscle 48 hours after iv injection in walker tumor bearing rat; format: ADME, organism-based, Muscle tissue; settings: in vivo; outline: as §1
Rattus norvegicus [27] = test: Biodistribution in duodenum 48 hours after iv injection in walker tumor bearing rat; format: ADME, organism-based; settings: in vivo; outline: as §1
Rattus norvegicus [28] = test: Biodistribution in kidney 48 hours after iv injection in walker tumor bearing rat; format: ADME, organism-based; settings: in vivo; outline: as §1

Compound | ID/g (Rattus norvegicus [1]) [%] | ID/g (Rattus norvegicus [2]) [%] | ID/g (Rattus norvegicus [3]) [%] | ID/g (Rattus norvegicus [4]) [%] | ID/g (Rattus norvegicus [5]) [%] | ID/g (Rattus norvegicus [6]) [%] | ID/g (Rattus norvegicus [7]) | ID/g (Rattus norvegicus [8]) [%] | ID/g (Rattus norvegicus [9]) [%] | ID/g (Rattus norvegicus [10]) [%] | ID/g (Rattus norvegicus [11]) | ID/g (Rattus norvegicus [12]) [%] | ID/g (Rattus norvegicus [13]) [%] | ID/g (Rattus norvegicus [14]) [%] | ID/g (Rattus norvegicus [15]) [%] | ID/g (Rattus norvegicus [16]) [%] | ID/g (Rattus norvegicus [17]) [%] | ID/g (Rattus norvegicus [18]) [%] | ID/g (Rattus norvegicus [19]) [%] | ID/g (Rattus norvegicus [20]) [%] | also measured
CO[C@@H](COCCCCCCCCCCCCc1cccc(I)c1)COP(=O)([O-])OCC[N+](C)(C)C | 0.1 | 0.14 | 0.78 | 13.69 | 0.35 | 0.03 | 15 | 0.06 | 0.43 | 0.23 | 1.5 | 0.37 | 0.24 | 0.53 | 0.31 | 0.14 | 10.33 | 0.45 | 0.03 | 0.26 | ID/g (Rattus norvegicus [21]): 0.05%; ID/g (Rattus norvegicus [22]): 1.04%; ID/g (Rattus norvegicus [23]): 0.07%; ID/g (Rattus norvegicus [24]): 11.1; ID/g (Rattus norvegicus [25]): 2; ID/g (Rattus norvegicus [26]): 0.02%; ID/g (Rattus norvegicus [27]): 0.23%; ID/g (Rattus norvegicus [28]): 0.16%
CO[C@H](COCCCCCCCCCCCCc1cccc(I)c1)COP(=O)([O-])OCC[N+](C)(C)C | 0.1 | 0.14 | 0.55 | 24.11 | 0.29 | 0.03 | 14.3 | 0.06 | 0.37 | 0.25 | 1.1 | 0.33 | 0.25 | 0.52 | 0.28 | 0.14 | 23.81 | 0.43 | 0.03 | 0.23 | ID/g (Rattus norvegicus [21]): 0.04%; ID/g (Rattus norvegicus [22]): 0.73%; ID/g (Rattus norvegicus [23]): 0.05%; ID/g (Rattus norvegicus [24]): 11; ID/g (Rattus norvegicus [25]): 1.7; ID/g (Rattus norvegicus [26]): 0.02%; ID/g (Rattus norvegicus [27]): 0.34%; ID/g (Rattus norvegicus [28]): 0.2%
COC(COCCCCCCCCCCCCc1cccc(I)c1)COP(=O)([O-])OCC[N+](C)(C)C (racemic) | 0.17 | 0.2 | 0.85 | 24.44 | 0.34 | 0.05 | 11.2 | 0.1 | 0.42 | 0.35 | 1.1 | 0.46 | 0.17 | 0.81 | 0.37 | 0.27 | 47.22 | 0.56 | 0.05 | 0.24 | ID/g (Rattus norvegicus [21]): 0.04%; ID/g (Rattus norvegicus [22]): 1.12%; ID/g (Rattus norvegicus [23]): 0.07%; ID/g (Rattus norvegicus [24]): 12.1; ID/g (Rattus norvegicus [25]): 1.6; ID/g (Rattus norvegicus [26]): 0.03%; ID/g (Rattus norvegicus [27]): 0.44%; ID/g (Rattus norvegicus [28]): 0.24%
